These results are taken from ChEMBL document CHEMBL3217651, “A furoxan-amodiaquine hybrid as a potential therapeutic for three parasitic diseases()” (Medchemcomm, 2012).

In test [1] the test system is Plasmodium falciparum. The test is described as follows: Ratio of IC50 for chloroquine-sensitive Plasmodium falciparum 3D7 by luciferase based delayed death assay to IC50 for chloroquine-sensitive Plasmodium falciparum 3D7 by SYBR Green I staining. The test is classed as functional. An outline of the steps:
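P. falciparum 3D7 in human erythrocytes (0.3% parasitemia, 2.5% hematocrit final), seven fivefold dilutions from 5.7 or 29 μM. Standard format: 72 h at 37 °C, 5% CO2, then saponin/Triton lysis with SYBR Green I overnight in the dark, fluorescence 485/535 nm. Delayed-death format: 96 h, luciferase viability read-out. The line is the ratio of the delayed-death IC50 to the SYBR IC50.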

Test [2] concerns Plasmodium falciparum. The test is described as follows: Antimalarial activity against chloroquine-sensitive Plasmodium falciparum 3D7 infected in human erythrocytes after 72 hrs by SYBR Green I staining. The note with it: 3D7, 72 h.
The subject of test [3] is Plasmodium falciparum. As to the kind of experiment: Antimalarial activity against chloroquine-sensitive Plasmodium falciparum 3D7 infected in human erythrocytes after 96 hrs by luciferase based delayed death assay. The test is classed as functional, organism-based. As to conditions: 3D7, 96 h. An outline of the steps:
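Delayed-death format of the 3D7 erythrocyte proliferation assay: parasites incubated 96 hours with compound so that activity against progeny is detected, with luciferase as the viability reporter; IC50 taken from this read-out.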

Test [4] concerns Schistosoma mansoni. As to the kind of experiment: Antischistosomiasis activity against Schistosoma mansoni assessed as worm mobility and survival at 10 uM by stereomicroscopic analysis. The test is classed as functional, organism-based. An outline of the steps: (§1)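 Adult worms perfused with RPMI 1640 from female Swiss-Webster mice 7 weeks after cercarial infection. They were washed and held at 15–20 per well in cRPMI (25 mM HEPES, penicillin/streptomycin, 10% FBS) overnight at 37 °C, 5% CO2. Compound from 10 mM DMSO stock was tested at 50, 10, 5 and 1 μM against DMSO-only wells. Media plus compound were renewed every 48 h; motility and survival scored by stereomicroscope, 10 s per worm.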

The subject of test [5] is Schistosoma mansoni. As to the kind of experiment: Antischistosomiasis activity against Schistosoma mansoni at 5 nM to 50 uM by thioredoxin glutathione reductase biochemical assay. The test is classed as functional. An outline of the steps:
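S. mansoni TGR (20 nM) preincubated 10 min at room temperature with 100 μM NADPH and compound (50 μM to 5 nM, eight levels) in 0.1 M potassium phosphate pH 7.4, 10 mM EDTA. Then 3 mM DTNB was added and A412 followed over the first 3 min. Residual activity was expressed relative to DMSO controls, in triplicate, and IC50 derived.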

The test system of test [6] is Ancylostoma ceylanicum. As to the kind of experiment: Nematicidal activity against Ancylostoma ceylanicum assessed as live/dead worms at 100 uM up to 120 hrs by adult worm killing assay. The test is classed as functional, organism-based. An outline of the steps:
(§2)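 Adult A. ceylanicum taken from small intestine of infected Syrian hamsters, cultured in RPMI 1640 with 50% FCS, penicillin/streptomycin, Fungizone. Ten worms per well, 2 wells per treatment, with 100 μM compound; DMSO and 100 μM albendazole controls. Wells scored by light microscopy every 24 h for percent live/dead, death meaning complete loss of motility, across 120 h.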

Test [7] has as its system Schistosoma mansoni. As to the kind of experiment: Antischistosomiasis activity against Schistosoma mansoni assessed as worm mobility and survival at 50 uM after 24 hrs by stereomicroscopic analysis. The test is classed as functional, organism-based. The gist of the method: as §1
For test [8], the system named is Ancylostoma ceylanicum. As to the kind of experiment: Nematicidal activity against Ancylostoma ceylanicum assessed as live/dead worms at 100 uM after 72 hrs by adult worm killing assay. The class given is functional, organism-based. An outline of the steps:
as §2

Active and inactive are the calls of the source. No cut-off for these calls is given here. Where only a bound is given, the exact number is not on record here.

The IC50 is the midpoint of a concentration-inhibition curve. As for `CC(C)(C)N(Cc1cc(Nc2ccnc3cc(Cl)ccc23)cc(-c2no[n+]([O-])c2/C=N/O)c1)N=O`, in the test with Plasmodium falciparum [1], the “Ratio IC50” value came to 50. Also, the half-maximal inhibitory concentration (IC50) in the test on Plasmodium falciparum [2] was determined as 0.024 µM; with Plasmodium falciparum [3] it was 1.07 µM.

As to `N#Cc1c(-c2ccccc2)no[n+]1[O-]` [FUROXAN], the result in the test on Schistosoma mansoni [4] and in the test on Schistosoma mansoni [5] was Active.

With `CCN(CC)Cc1cc(Nc2ccnc3cc(Cl)ccc23)ccc1O`, the 50% inhibitory concentration (IC50) with Plasmodium falciparum [2] is 0.015 µM; with Plasmodium falciparum [3], greater than 10 µM.

With `CC(C)(C)NCc1cc(Br)cc(Nc2ccnc3cc(Cl)ccc23)c1`, the IC50 in the test on Plasmodium falciparum [2] came out at 0.007 µM; in the test with Plasmodium falciparum [3], 0.065 µM.

`CC(C)(C)NCc1cc(Nc2ccnc3cc(Cl)ccc23)cc(-c2no[n+]([O-])c2C#N)c1`: the IC50 with Plasmodium falciparum [2] came out at 0.04 µM; in the test on Plasmodium falciparum [3] it was 0.63 µM. Further, the outcome in the test on Ancylostoma ceylanicum [6], in the test with Schistosoma mansoni [7], in the test with Ancylostoma ceylanicum [8] and with Schistosoma mansoni [5] was Active. For the same compound, the outcome in the test on Schistosoma mansoni [4] was inactive.

For the compound `CC(C)(C)N(Cc1cc(Nc2ccnc3cc(Cl)ccc23)cc(-c2no[n+]([O-])c2C#N)c1)N=O`, the IC50 in the test with Plasmodium falciparum [2] is 0.113 µM; in the test on Plasmodium falciparum [3], greater than 15 µM.

As to `C[C@@H]1CC[C@H]2[C@@H](C)C(=O)O[C@@H]3O[C@@]4(C)CC[C@@H]1[C@]32OO4` [ARTEMISININ], the 50% inhibitory concentration (IC50) in the test with Plasmodium falciparum [2] turned out to be 0.011 µM; with Plasmodium falciparum [3], 0.012 µM.
